# Source: ChEMBL document CHEMBL1151199, “5-methylcoumaranones from Mutisia friesiana and their bioactivity” (2004)
# Active and inactive are the calls of the source. No cut-off for these calls is given here.
# Experiments:
# [1] = tested on: Cladosporium cucumerinum; test: Antifungal activity against Cladosporium cucumerinum at 100 ug/spot after 2 to 3 days by bioautographic assay; assay type: functional
# In short: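 Each sample was dissolved at 10 mg ml-1 in CH2Cl2, and 10 µL was spotted onto a TLC plate by graduated capillary, giving 100 µg/spot. The plate was then assayed bioautographically against Cladosporium cucumerinum. Benomyl served as the reference fungicide, applied at 10 µg/spot. The read-out was the inhibition zone in mm.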
# [2] = tested on: Candida albicans; test: Antifungal activity against Candida albicans BE 138/99 at 100 ug/disk after 48 hrs by standard paper sensitivity disk-agar plate method; assay type: functional, organism-based
# In short: (§1)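 Agar in Petri dishes inoculated with the test organism (E. coli ATCC 25922, S. aureus ATCC 29213 or C. albicans BE 138/99). Samples were loaded at 100 µg per 5 mm paper disk, and the disks were placed on the agar. The read-out was the diameter of the inhibition zone in mm.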
# [3] = tested on: Escherichia coli; test: Antibacterial activity against Escherichia coli ATCC 25922 at 100 ug/disk after 48 hrs by standard paper sensitivity disk-agar plate method; assay type: functional, organism-based; in short: as §1
# [4] = tested on: Staphylococcus aureus; test: Antibacterial activity against Staphylococcus aureus ATCC 29213 at 100 ug/disk after 48 hrs by standard paper sensitivity disk-agar plate method; assay type: functional; conditions: ATCC 29213, 48 h, read-out: IZ; in short: as §1
# [5] = tested on: Cladosporium cucumerinum; test: Antifungal activity against Cladosporium cucumerinum at 10 ug/spot after 2 to 3 days by bioautographic assay; assay type: functional
# In short: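 TLC bioautography: samples spotted onto a TLC plate with graduated capillaries and assayed against the plant pathogen Cladosporium cucumerinum. Activity is read as the diameter (mm) of the inhibition zone around the spot. Benomyl served as the reference fungicide.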
# [6] = tested on: Staphylococcus aureus; test: Antibacterial activity against Staphylococcus aureus ATCC 29213 at 10 ug/disk after 48 hrs by standard paper sensitivity disk-agar plate method; assay type: functional; conditions: ATCC 29213, 48 h, read-out: IZ
Structure (SMILES),inhibition zone (IZ) [1] [mm],Activity [2],Activity [3],zone of inhibition at 100 µg/disc [4] [mm],inhibition zone (IZ) [5] [mm],zone of inhibition at 10 µg/disc [6] [mm]
CC(C)=CC(O)C(=O)/C(C)=C/CC/C(C)=C/CC1(O)Oc2cccc(C)c2C1=O (stereo not drawn) [MUTISICOUMARANONE B],14,inactive,inactive,10,,
CC(C)=CCC(O)/C(C)=C/CC/C(C)=C/CC1(O)Oc2cccc(C)c2C1=O (stereo not drawn) [MUTISICOUMARANONE D],10,inactive,inactive,10,,
CCCCNC(=O)n1c(NC(=O)OC)nc2ccccc21 [BENOMYL],,,,,20,
CC(C)=CCC/C(C)=C/CC1(O)Oc2cccc(C)c2C1=O (stereo not drawn) [MUTISICOUMARANONE A],8,inactive,inactive,10,,
CC1(C)S[C@@H]2[C@H](NC(=O)[C@H](N)c3ccccc3)C(=O)N2[C@H]1C(=O)O [AMPICILLIN],,,,,,14
C/C(=C\CC1(O)Oc2cccc(C)c2C1=O)CC/C=C(\C)C(=O)/C=C/C(C)(C)O (stereo not drawn) [MUTISICOUMARANONE C],14,inactive,inactive,10,,
